Columns and labels:
Neuromedin-B receptor [1] = biological target: T1, Neuromedin-B receptor (Homo sapiens, UniProt P28336); assay: Displacement of [125I]-(D-Tyr0)NMB from human neuromedin B receptor transfected in HEK293 cells; type: cell-based
In short: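 Whole-cell competition binding used 1 × 10⁶ HEK293 cells stably transfected with hNMBR, with 150 pM ¹²⁵I-[D-Tyr0]NMB (2200 Ci/mmol), in DMEM for 1 h at room temperature. Bound ligand was separated by filtration and total bound counts were measured. Day-to-day standard error was <30%; well-to-well variability was <10%.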

[2] = biological target: Gastrin-releasing peptide receptor (Homo sapiens, UniProt P30550); assay: Inhibition gastrin-releasing peptide receptor
Neuromedin-B receptor [3] = biological target: T1, Neuromedin-B receptor; assay: Antagonist activity at human neuromedin B receptor transfected in HEK293 cells assessed as inhibition of 1 nM neuromedin B-induced myo-[3H]inositol phosphate accumulation after 60 mins by scintillation proximity assay; type: functional, cell-based
In short: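 hNMBR-transfected HEK293 cells (2.5 × 10⁴ per well) were labelled overnight at 37 °C with myo-[³H]inositol in inositol-free DMEM with 25 mM Hepes and 10% dialyzed FBS. Compounds were added in inositol-free DMEM with 0.3% BSA and 10 mM LiCl for 60 min at 37 °C. Cells were lysed in 20 mM formic acid (2 h, 4 °C), and inositol phosphates were captured on RNA-binding SPA beads for 30 min.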

HEK293 = assay: Cytotoxicity against HEK293 cells up to 30 uM after 72 hrs by alamar blue assay; type: cell-based; details: human, hek293, 72 h
HeLa [4] = assay: Cytotoxicity against human HeLa cells up to 30 uM after 72 hrs by alamar blue assay; type: cell-based
In short: (§1)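 HeLa cells were seeded at 5k per well. Compounds were tested as a 9-point threefold dilution series, with triplicate readings at 0 and 72 h. At each time point Alamar Blue was added for 3 h at 37 °C and fluorescence was read. Relative growth was compared to a DMSO control well for each compound.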

HeLa [5] = assay: Cytotoxicity against human HeLa cells after 72 hrs by alamar blue assay; type: cell-based; in short: as §1

T1 sequence (P28336 whole entry): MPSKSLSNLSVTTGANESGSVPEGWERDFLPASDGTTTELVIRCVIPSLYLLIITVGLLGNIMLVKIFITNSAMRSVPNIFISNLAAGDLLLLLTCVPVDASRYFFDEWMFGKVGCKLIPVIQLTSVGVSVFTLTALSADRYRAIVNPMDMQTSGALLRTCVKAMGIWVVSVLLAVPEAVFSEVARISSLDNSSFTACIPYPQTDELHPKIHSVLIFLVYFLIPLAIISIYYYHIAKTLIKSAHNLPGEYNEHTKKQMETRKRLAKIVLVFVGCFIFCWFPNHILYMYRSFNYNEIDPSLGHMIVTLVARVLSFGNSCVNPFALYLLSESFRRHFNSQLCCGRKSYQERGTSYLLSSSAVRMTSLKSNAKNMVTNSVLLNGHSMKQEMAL
Gastrin-releasing peptide receptor, sequence (P30550 whole entry): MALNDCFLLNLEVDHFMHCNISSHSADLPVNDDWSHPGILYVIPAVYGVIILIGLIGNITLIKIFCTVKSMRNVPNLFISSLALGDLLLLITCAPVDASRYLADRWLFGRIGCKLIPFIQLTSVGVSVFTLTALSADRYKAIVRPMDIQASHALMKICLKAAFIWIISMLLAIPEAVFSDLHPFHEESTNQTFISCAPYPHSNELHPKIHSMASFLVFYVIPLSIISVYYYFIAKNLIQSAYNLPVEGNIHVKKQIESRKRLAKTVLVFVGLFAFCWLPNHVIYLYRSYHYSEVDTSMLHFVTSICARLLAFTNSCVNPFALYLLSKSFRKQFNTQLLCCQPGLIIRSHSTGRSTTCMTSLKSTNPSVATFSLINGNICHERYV

Row | IC50 (Neuromedin-B receptor [1]) [nM] | SMILES | other results
1 | 3000 | Cc1ccc2c(c1)NC(c1c(F)cccc1Cl)C1=C(CC(c3ccco3)CC1=O)N2 (configuration not stated) | –
2 | 860 | CC1(C)CC(=O)C2=C(C1)Nc1ccc(Cl)cc1NC2c1c(F)cccc1Cl (configuration not stated) | –
3 | 250 | CSc1ccccc1C1Nc2cc(C)ccc2NC2=C1C(=O)CC1(CCCC1)C2 (configuration not stated) | –
4 | 10000 | CC1(C)CC(=O)C2=C(C1)Nc1ccc(C(N)=O)cc1NC2c1c(F)cccc1Cl (configuration not stated) | –
5 | 370 | CC1(C)CC(=O)C2=C(C1)Nc1ccc(C(F)(F)F)cc1NC2c1c(F)cccc1Cl (configuration not stated) | –
6 | 1300 | CC1(C)CC(=O)C2=C(C1)Nc1ccc(C#N)cc1NC2c1c(F)cccc1Cl (configuration not stated) | –
7 | 10000 | Cc1ccc2c(c1)NC(c1c(F)cccc1Cl)C1=C(CCC1=O)N2 (configuration not stated) | –
8 | 180 | CCN1c2cc(C)ccc2NC2=C(C(=O)CC(C)(C)C2)C1c1c(F)cccc1Cl (configuration not stated) | –
9 | 150 | CCCCN1c2cc(C)ccc2NC2=C(C(=O)CC(C)(C)C2)C1c1c(F)cccc1Cl (configuration not stated) | –
10 | 5400 | Cc1ccc2c(c1)NC(c1c(F)cccc1Cl)C1=C(CC(c3ccc(N(C)C)cc3)CC1=O)N2 (configuration not stated) | –
11 | 2500 | Cc1ccc2c(c1)NC(c1c(F)cccc1F)C1=C(CC(C)(C)CC1=O)N2 (configuration not stated) | –
12 | 300 | Cc1ccc2c(c1)NC(c1c(F)cccc1Cl)C1=C(CC(C)(C)CC1=O)N2 (configuration not stated) | IC50 [2]: > 10000 nM; IC50 (Neuromedin-B receptor [3]): 5500 nM
13 | 10000 | Cc1ccc2c(c1)NC(c1c(F)cccc1Cl)C1=C(CC(C)(C)CC1=O)N2C (configuration not stated) | –
14 | 810 | Cc1ccc2c(c1)NC(c1c(F)cccc1Cl)C1=C(CC(C(C)C)CC1=O)N2 (configuration not stated) | –
15 | 170 | Cc1ccc2c(c1)N(C)C(c1c(F)cccc1Cl)C1=C(CC(C)(C)CC1=O)N2 (configuration not stated) | –
16 | 240 | Cc1ccc2c(c1)NC(c1ccccc1Cl)C1=C(CC3(CCCC3)CC1=O)N2 (configuration not stated) | –
17 | 10000 | CC1(C)CC(=O)C2=C(C1)Nc1ccc(O)cc1NC2c1c(F)cccc1Cl (configuration not stated) | –
18 | 280 | Cc1ccc2c(c1)NC(c1c(F)cccc1Cl)C1=C(CC3(CCCC3)CC1=O)N2 (configuration not stated) | –

Row | IC50 (Neuromedin-B receptor [1]) [nM] | SMILES | other results
19 | 96 | Cc1ccc2c(c1)NC(c1ccccc1C(F)(F)F)C1=C(CC3(CCCC3)CC1=O)N2 (stereo in doubt; 30) | –
20 | 1100 | COc1ccccc1C1Nc2cc(C)ccc2NC2=C1C(=O)CC(C)(C)C2 (configuration not stated) | –
21 | 250 | Cc1ccc2c(c1)NC(c1ccccc1C(F)(F)F)C1=C(CC(C)(C)CC1=O)N2 (configuration not stated) | –
22 | 1300 | CC1(C)CC(=O)C2=C(C1)Nc1ccc(OC(F)(F)F)cc1NC2c1c(F)cccc1Cl (configuration not stated) | –
23 | 2000 | COc1ccc(C2CC(=O)C3=C(C2)Nc2ccc(C)cc2NC3c2c(F)cccc2Cl)cc1 (configuration not stated) | –
24 | 540 | Cc1ccc2c(c1)NC(c1c(F)cccc1C(F)(F)F)C1=C(CC3(CCCC3)CC1=O)N2 (configuration not stated) | –
25 | 1300 | Cc1ccc2c(c1)NC(c1ccccc1F)C1=C(CC(C)(C)CC1=O)N2 (configuration not stated) | –
26 | 2200 | COc1ccc2c(c1)NC(c1c(F)cccc1Cl)C1=C(CC(C)(C)CC1=O)N2 (configuration not stated) | –
27 | 450 | Cc1ccc2c(c1)NC(c1c(F)cccc1Cl)C1=C(CC(C)CC1=O)N2 (configuration not stated) | –
28 | 30 | Cc1ccc2c(c1)NC(c1ccccc1C(F)(F)F)C1=C(CC3(CCCC3)CC1=O)N2 (single isomer, unassigned; (+)) | Activity (HEK293): Non-toxic; Activity (HeLa [4]): Non-toxic; IC50 (HeLa [5]): > 50000 nM; IC50 (Neuromedin-B receptor [3]): 580 nM
29 | 640 | Cc1ccc2c(c1)NC(c1ccccc1SC(F)(F)F)C1=C(CC3(CCCC3)CC1=O)N2 (configuration not stated) | –
30 | 1400 | Cc1ccc2c(c1)NC(c1c(F)cccc1Cl)C1=C(CCCC1=O)N2 (configuration not stated) | –
31 | > 10000 | Cc1ccc2c(c1)NC(c1ccccc1C(F)(F)F)C1=C(CC3(CCCC3)CC1=O)N2 (single isomer, unassigned; (-)) | –
32 | 200 | CSc1ccccc1C1Nc2cc(C)ccc2NC2=C1C(=O)CC(C)(C)C2 (configuration not stated) | –
33 | 10000 | CC1(C)CC(=O)C2=C(C1)Nc1ccc(C(=O)O)cc1NC2c1c(F)cccc1Cl (configuration not stated) | –
34 | 550 | Cc1ccc2c(c1)NC(c1ccccc1[N+](=O)[O-])C1=C(CC(C)(C)CC1=O)N2 (configuration not stated) | –
35 | 280 | Cc1ccc2c(c1)NC(c1ccccc1Cl)C1=C(CC(C)(C)CC1=O)N2 (configuration not stated) | –
36 | 6900 | Cc1ccc2c(c1)NC(c1ccccc1)C1=C(CC(C)(C)CC1=O)N2 (configuration not stated) | –

— ChEMBL document CHEMBL1152392, “Discovery and optimization of a novel Neuromedin B receptor antagonist” (Bioorg Med Chem Lett, 2009)
